# Screening data deposited in PubChem by several laboratories.
# Compounds with a hit are over-represented: about 2.4% of the library has one in this group of screens.
# Runt-SMMHC FRET: inhibitors of human RUNX1 Runt domain binding to CBFb-SMMHC | 220,000 compounds, 0.74% hits | inhibition, % at 20 µM | Cerulean-Runt/Venus-CBFb-SMMHC FRET ratio 530/480, 1 h | Q01196+Q13951;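 active means mean inhibition across duplicate retests at 20 µM reaching about 50%, limit read from the data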;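 further: 0% = DMSO wells and 100% = wells with excess untagged CBFb-SMMHC; inhibitors lower the FRET ratio by blocking Runt binding to CBFb-SMMHC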
# Runt-CBFb FRET: Runt domain-CBFb interaction inhibition; Q01196+Q13951; Cerulean-Runt/Venus-CBFb FRET ratio 530/480, 1 h; inhibition, % at 20 µM; 220,000 compounds, 0.46% hits; AID 1496;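 active means inhibition over about 50% at 20 µM in the single-dose screen, limit read from the data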;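 further: 0% = DMSO wells and 100% = excess unlabeled CBFb competitor control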
#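 Measured by: fluorescence energy transfer, 422 nm excitation, 530/480 nm emission; test system: Cerulean-tagged RUNX1 Runt domain (FRET donor) fusion protein; buffer or medium: Tris pH 7.5 buffer with BSA; compound: one dose, 20 µM compound, 1% DMSO; times: two 1 h room-temperature incubations shielded from light; benchmarks: unlabeled CBFb 5 µM, positive control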
# LANA-H2B inh: blocks KSHV LANA binding to histone H2A/H2B | Q9QR71 | inhibition, % (test concentration not listed) | cell-free LANA-H2A/H2B peptide, fluorescence polarization | 320,000 compounds, 0.6% hits | AID 2629; in the data active means inhibition mostly above about 10%, no sharp cut-off; inactive means mostly below about 6.7%
# EBV gp42 inh: inhibitors of Epstein-Barr virus glycoprotein 42 | Q1HVG2 | Fluorescence polarization binding assay, mP read-out | inhibition, % (tested at 21.74 µM) | 220,000 compounds, 0.42% hits | AID 1085; in the data active means inhibition above about 50%
# MEX-5 binding: C. elegans MEX-5 TCR-2 RNA binding activity; Q9XUB2; MEX-5/FITC-TCR2 RNA binding, fluorescence polarization; active compounds read low; activity score (negative = inhibition of binding), % at 10 µM; 300,000 compounds, 0.38% hits;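 active means inhibition past about -25% in most replicates, and total fluorescence under double the plate's negative control median, limit read from the data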;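 further: 0% = DMSO and -100% = 5 µM competing unlabeled TCR2 RNA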
# Target sequence (Q9XUB2 whole entry, looked up): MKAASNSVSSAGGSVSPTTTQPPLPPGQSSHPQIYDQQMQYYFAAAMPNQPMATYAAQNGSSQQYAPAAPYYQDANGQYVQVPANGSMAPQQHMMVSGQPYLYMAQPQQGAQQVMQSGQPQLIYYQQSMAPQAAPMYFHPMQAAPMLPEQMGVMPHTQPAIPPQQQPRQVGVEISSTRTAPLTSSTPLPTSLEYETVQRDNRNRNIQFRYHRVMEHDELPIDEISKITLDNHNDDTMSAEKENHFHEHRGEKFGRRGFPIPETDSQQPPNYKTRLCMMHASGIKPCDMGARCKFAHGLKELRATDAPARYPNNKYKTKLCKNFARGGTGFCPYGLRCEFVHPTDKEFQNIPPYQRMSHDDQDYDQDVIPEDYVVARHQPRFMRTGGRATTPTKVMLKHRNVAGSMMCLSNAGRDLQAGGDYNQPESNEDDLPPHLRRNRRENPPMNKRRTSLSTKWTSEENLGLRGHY
# RanGTP-Impb inh: disruptors of Ran-importin-beta complex formation – biochemical, FRET, CFP-Ran, YFP-importin-beta, homogeneous, primary screen. AID 2216. inhibition, % (no concentration beside the values). cell-free CFP-Ran/YFP-importin-beta FRET ratio. 300,000 compounds, 1.1% hits;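 active means more than half of the replicate wells show a fall in the fluorescence ratio signal beyond about 16%, limit read from the data, passing the limit was not always enough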;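 further: 0% = DMSO wells and 100% = Ran loaded with GDP instead of GTP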
# YIC FRET counter: counter-screen YIC FRET for RanGTP-importin-beta inhibitors; Purified YIC probe, intramolecular FRET ratio YFP/CFP; AID 435026; shares compounds with RanGTP-Impb inh; IC50, µM; 1,000 compounds, 40% hits;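 active means fitted half-maximal inhibitory concentration no more than tenfold above the top dose tested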
# * = called active by the depositor; i = inactive; x = no result given.
SMILES,Runt-SMMHC FRET,Runt-CBFb FRET,LANA-H2B inh,EBV gp42 inh,MEX-5 binding,RanGTP-Impb inh,YIC FRET counter
COC(=O)c1ccc(NC(=O)C(=O)N2CCN(C(=S)Nc3ccccc3OC)CC2)cc1,3,-1,-1,-1,3,20*,>50
c1cncc(Nc2c3ccccc3nc3ccccc23)c1,x,x,0,x,3,34*,>50
CCOC(=O)c1[nH]c(C)c(C(=O)N(C)Cc2ccccc2)c1C,1,6,-3,2,-1,25*,>50
C=CCN(CC=C)C(=O)CN1C(=O)NC(C)(c2ccc3cc(OC)ccc3c2)C1=O (configuration not stated),x,x,0,x,-2,1,x
COc1ccc2cc(C(=O)N/N=C/c3sc4ccccc4c3O)ccc2c1,-175,-39,-7,-114,6,22*,i
Cc1ccc(S(=O)(=O)N(C)C[C@@H]2Oc3ccc(NC(=O)CCC(F)(F)F)cc3CC(=O)N([C@@H](C)CO)C[C@@H]2C)cc1,x,x,-2,x,x,x,x
N=c1c(S(=O)(=O)c2ccc(Br)cc2)cc2c(=O)n3ccccc3nc2n1Cc1ccco1,x,x,2,x,-1,4,x
COc1cc(C(=O)Oc2c(CN3CCOCC3)cc(Cl)c3cccnc23)cc(OC)c1OC,1,1,0,-16,3,16*,>50
CC(C)N(Cc1ccccc1)S(=O)(=O)c1ccc2c(c1)NC(=O)CO2,x,x,x,x,-5,0,x
CN(CC(=O)Nc1ccc(F)cc1[N+](=O)[O-])C1CCS(=O)(=O)C1 (configuration not stated),x,x,4,x,x,x,x
Fc1ccccc1CN1CCCCCCC1,0,-2,-4,-10,0,-1,x
COc1ccc(CNc2nc3ccccc3n2C)c(OC)c1,-1,0,9,-11,1,-4,x
NNC(=O)c1cc2nc(-c3cccs3)cc(C(F)(F)F)n2n1,3,2,0,9,0,27*,>50
Nc1ccccc1C(=O)NNc1c2ccccc2nc2ccccc12,7,3,0,2,-1,33*,>50
Oc1cccc(Nc2c3ccccc3nc3ccccc23)c1,x,x,-2,x,-1,50*,>50
COc1ccc(OC)c(N(CC(=O)O)S(=O)(=O)c2ccc(OC)c(OC)c2)c1,1,0,1,-7,2,21*,>50
COc1ccc(C2NCCc3c2[nH]c2ccccc32)cc1COc1ccc(F)cc1 (configuration not stated),-5,-2,3,-7,-2,22*,>50
COc1nc(NCCO)nc(Nc2ccccc2F)n1,1,0,0,-5,1,1,x
COCCNC(=O)/C(C#N)=C/c1cn(CC(=O)NCc2ccco2)c2ccccc12,4,-19,-3,-5,-2,27*,44*
COc1cccc(-c2coc3c(C)c4oc(=O)c(CC(=O)O)c(C)c4cc23)c1,x,x,-1,x,2,24*,>50
CCC(Sc1nc(N)c(NC(=O)c2ccc(Br)o2)c(=O)[nH]1)C(=O)O (configuration not stated),x,x,7,x,4,8,x
CCN(C(=O)c1ccc(Cl)cc1[N+](=O)[O-])c1ccccc1C,2,0,-8,8,2,19*,>50
O=c1c2cc(NC(=S)N3CCC(N4CCCCC4)CC3)ccc2nc2n1CCCCC2,-3,1,5,-4,-1,23*,>50
O=C(O)c1c2c(nc3ccccc13)/C(=C/c1ccc(OC(F)F)cc1)CCC2,x,x,-5,x,-2,31*,>50
COc1ccc(CCNC(=O)c2cc3c(=O)n4ccccc4nc3n(CC3CCCO3)c2=N)cc1OC (configuration not stated),x,x,0,x,-2,18*,27*
SMILES,Runt-SMMHC FRET,Runt-CBFb FRET,LANA-H2B inh,EBV gp42 inh,MEX-5 binding,RanGTP-Impb inh,YIC FRET counter
N#C/C(=C\c1ccc(O)c(O)c1)C(=O)Nc1ccccc1,x,x,2,x,x,x,x
COc1ccc(NC(=O)NCC(C)CSc2ccc(C)cc2)c(OC)c1 (configuration not stated),x,x,5,x,-1,5,x
O=C(CSc1nnc(-c2ccc(F)cc2)o1)Nc1ccc(S(=O)(=O)N2CCCCCC2)cc1,-1,-2,-5,-8,0,4,x
O=C(Nc1nonc1NC(=O)c1cccs1)c1cccs1,-1,0,5,-16,-1,21*,>50
CCOC(=O)Nc1sc2c(c1C(=O)OCC)CCC2,3,4,-6,-14,2,3,x
CC(C)Cn1c(SCC(=O)c2ccc(Cl)s2)nnc1-c1ccco1,0,5,4,-6,2,-3,x
Cc1ccccc1NC(=O)/C(C#N)=C\c1cn(CC(=O)O)c2ccccc12,x,x,6,-18,0,20*,51*
CCn1cc(Br)c(C(=O)NC(=S)Nc2ccc(C(=O)OC)cc2)n1,-2,0,0,7,1,1,x
O=C(O)[C@@H]1[C@H]2C[C@H]3c4[nH]c5ccccc5c4CCN3C[C@@H]2CC[C@@H]1O,x,x,5,x,x,x,x
S=C(Nc1ccc2nc(-c3ccccn3)c(-c3ccccn3)nc2c1)N1CCCCCC1,-127,-17,2,7,-17,-54,x
Cc1ccc2cc(C#N)c(NCCNC(=S)NCCCN(C)C)nc2c1C,45,25,3,2,1,6,x
Cc1ccc(-c2nc(NCCCO)c3ccccc3n2)cc1,x,x,10,x,0,8,x
